Screening results as filed in PubChem BioAssay.
Compounds with a hit are over-represented: about 1.4% of the library has one in this group of screens.
KLK5 inh: inhibitors of human kallikrein 5 | recombinant hK5, fluorogenic AMC substrate cleavage | AID 873 | hit rate 0.59% among 210,000 | Q9Y337 | inhibition, % at 5 µM;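 active means inhibition of 40% or more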;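 further: 0% = enzyme controls without compound and 100% = no-enzyme blanks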
FXIa inh: factor XIa (human) inhibition. P03951. purified FXIa, Boc-Glu-Ala-Arg-AMC fluorogenic substrate. inhibition, % at 5 µM. hit rate 0.14% among 220,000;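 active means inhibition of at least 40%; inactive means inhibition below 40%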;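 further: fluorescence of freed AMC excited at 355 nm; 0% = enzyme without compound and 100% = no enzyme blank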
FXIIa inh: blocks human coagulation factor XIIa protease activity; purified FXIIa, Boc-QGR-AMC fluorogenic substrate, 2 h; inhibition, % at 5 µM; hit rate 0.3% among 220,000; AID 800; in the data active means inhibition above about 40%;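 further: 0% = enzyme with no compound and 100% = blank without enzyme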
Target sequence (P00748 20-372 limits assumed): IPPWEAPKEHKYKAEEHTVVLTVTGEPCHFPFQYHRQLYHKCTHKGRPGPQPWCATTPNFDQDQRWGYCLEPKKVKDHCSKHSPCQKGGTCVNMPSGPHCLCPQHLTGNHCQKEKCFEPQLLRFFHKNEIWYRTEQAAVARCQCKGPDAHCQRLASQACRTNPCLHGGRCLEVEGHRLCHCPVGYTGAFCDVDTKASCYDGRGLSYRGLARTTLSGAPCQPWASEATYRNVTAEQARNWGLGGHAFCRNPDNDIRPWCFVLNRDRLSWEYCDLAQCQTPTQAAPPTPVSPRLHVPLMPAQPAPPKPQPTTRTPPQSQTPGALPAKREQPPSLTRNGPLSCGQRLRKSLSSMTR
Target sequence (P00748 373-615 limits assumed): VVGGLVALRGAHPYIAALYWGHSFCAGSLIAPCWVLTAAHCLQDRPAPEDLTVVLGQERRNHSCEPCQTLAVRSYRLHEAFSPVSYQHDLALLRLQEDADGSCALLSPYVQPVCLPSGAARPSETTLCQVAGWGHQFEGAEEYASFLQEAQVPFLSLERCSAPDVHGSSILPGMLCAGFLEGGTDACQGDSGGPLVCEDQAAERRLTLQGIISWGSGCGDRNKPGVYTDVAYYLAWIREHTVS
m-calpain inh: calpain II (pig) inhibition | purified calpain II, fluorogenic peptide substrate, 30 min | inhibition, % at 16 µM | hit rate 0.37% among 220,000 | AID 1236;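 active means inhibition above about 50%, limit read from the data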
thrombin 1536: thrombin (human) inhibition; inhibition, % at 5 µM; P00734; alpha-thrombin, Boc-VPR-AMC fluorogenic substrate cleavage; AID 1046; hit rate 0.26% among 220,000;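 active means inhibition at or above 40%; inactive means inhibition below 40%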;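 further: 0% = enzyme with no compound and 100% = wells without enzyme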
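System – human alpha-thrombin · Medium – pH 7.5 Tris (50 mM) with NaCl 150 mM, Tween 20 0.05% · Compound – single-point dosing at 5 µM, 0.2% DMSO · Incubation – enzyme reaction carried out at room temperature · Technique – fluorescence of released AMC, ex 355 nm, em 460 nm · Read-out basis – % inhibition of thrombin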
An asterisk follows results filed as active; x = no result shown.

SMILES | KLK5 inh | FXIa inh | FXIIa inh | m-calpain inh | thrombin 1536
CCOc1ccc(C/C(O)=C2\C(=O)CC(C)(C)CC2=NCC(=O)O)cc1OCC | -9 | 2 | 6 | -33 | 6
C/C(N)=C(/C#N)C(=O)COC(=O)CC12CC3CC(CC(C3)C1)C2 | 14 | 4 | 7 | 65* | -4
CN1CCS/C1=C\C=C1/SC(=S)N(CC(=O)O)C1=O | 1 | 8 | 11 | 64* | x
Cc1ncc([N+](=O)[O-])n1Cc1cccc(F)c1 | -3 | -2 | 9 | -8 | -9
COCC(=O)n1nc(-c2ccccc2)nc1NCc1ccc(F)cc1 | -8 | 6 | 13 | -10 | 90*
Cc1cccc(OCc2n[nH]c(=S)o2)c1 | -22 | 1 | 22 | 7 | -15
CC(=O)N(Cc1c(C)nn(-c2ccccc2)c1Cl)c1ccc(Cl)cc1 | 11 | -6 | 9 | -1 | -4
Cc1cc([N+](=O)[O-])nn1CCCC(=O)Nc1cc(Oc2ccccc2)cc([N+](=O)[O-])c1 | -11 | 3 | 15 | 56* | 0
COc1ccc(C(=O)N2c3cc4c(cc3C(C)=CC2(C)C)OCO4)cc1 | -15 | 1 | 13 | 52* | -1
O=C(NNC(=O)c1ccncc1)Nc1ccc([N+](=O)[O-])cc1 | 1 | 0 | 8 | 12 | 0
CC1(C)Cc2cccc(OCC(=O)OCC(=O)Nc3cccc(S(N)(=O)=O)c3)c2O1 | 2 | -2 | 2 | 11 | -3
CCC(CC)c1nnc(NC(=O)CCN2C(=O)c3ccccc3C2=O)s1 | 53* | 4 | 25 | 14 | 27
O=C(c1cc2cc([N+](=O)[O-])ccc2s1)N1CCOCC1 | -13 | -5 | 0 | 11 | 2
O=C(NNc1cc(Cl)ccc1Cl)c1cccs1 | 55* | 24 | 18 | 14 | 35
CCC(=O)n1nc(-c2ccc(OC)cc2)nc1NCc1cccs1 | -5 | 1 | 7 | -16 | 89*
NS(=O)(=O)c1ccc(CCNCc2cc(Br)ccc2OCc2ccccc2F)cc1 | x | 0 | 2 | 53* | 0
N#Cc1ccsc1NC(=O)CN(Cc1ccccc1)Cc1ccccc1 | 4 | 43* | 10 | 38 | -5
O=C(c1cccc(C(F)(F)F)c1)N(c1ccccn1)C1CCCCC1 | -4 | 4 | 6 | 1 | -5
Cc1ccc(C)c(-c2nc3cc(N)ccc3o2)c1 | -35 | 18 | 41* | -143 | -2
N#Cc1c(NC(=O)c2cccc(S(=O)(=O)Nc3ccc(C(=O)O)cc3)c2)sc2c1CCCC2 | 2 | 5 | 10 | 52* | 6
CC(CCc1ccccc1)NC(=O)CSc1ccccc1 (stereo unspecified) | -16 | -2 | 8 | 24 | -2
CCC(C)n1c(OC)nc2c1c(=O)n(C)c(=O)n2C (stereo unspecified) | -4 | -3 | 4 | -12 | -6
CCCCOC(=O)n1ccc(C(=O)Nc2ccccc2OC)n1 | 4 | 3 | 16 | -38 | 45*
CCOC(=O)C(=O)c1cn(C2OCC(OC(C)=O)C(OC(C)=O)C2OC(C)=O)c2ccccc12 (stereo unspecified) | -13 | 1 | 4 | -10 | -2
CC(C)c1nnc(NC(=O)c2cnccn2)s1 | 37 | 15 | 25 | 6 | 41*
SMILES | KLK5 inh | FXIa inh | FXIIa inh | m-calpain inh | thrombin 1536
COc1ccc(C(C)NC(=O)c2ccccc2Cl)cc1OC (stereo unspecified) | -12 | -1 | 0 | -6 | -3
Cc1ccsc1/C=N/N1CCN(Cc2ccccc2)CC1 | -4 | -4 | 5 | -6 | -2
CCSc1ccccc1C(=O)NCCCn1ccnc1 | 43* | -5 | 20 | 11 | 3
CCn1c(SCC(=O)Nc2cc(C)on2)nc2sc3c(c2c1=O)CCCC3 | -16 | 5 | 7 | -54 | 0
O=C(O)c1cc([N+](=O)[O-])ccc1NCc1ccccc1Cl | x | 17 | 20 | 41 | 41*
O=C1OC(c2ccccc2)C2(CCCC2)C(=O)C12CCCC2 (stereo unspecified) | 6 | 2 | -2 | -14 | -2
CCOC(=O)C1CN(S(C)(=O)=O)c2cc(CC(=O)OC)ccc2O1 (stereo unspecified) | 2 | -1 | 10 | -4 | -4
O=C(COC(=O)c1cc(=O)c2ccccc2o1)NC1CCCCC1 | 19 | 42* | 27 | 18 | 12
Cc1cccc(Cn2c(Sc3nc(C)cs3)nc3c2c(=O)[nH]c(=O)n3C)c1 | 0 | 6 | 14 | -3 | 2
O=C(O)c1cc([N+](=O)[O-])ccc1N1CCCCC1 | -14 | 8 | 9 | 33 | -5
CCCN1C(=O)/C(=C/c2cc(C)n(C)c2C)SC1=Nc1ccc(OC)cc1 | 6 | 6 | 8 | -19 | 0
Cc1ccc(OCC(=O)Nc2nnn(C)n2)c(C)c1 | -17 | 28 | 43* | 18 | 4
CCc1ccc(NC(=O)COC(=O)CCc2nc3cc(S(=O)(=O)N(CC)CC)ccc3n2C)cc1 | 58* | 12 | 6 | 40 | 39
COc1ccc(S(=O)(=O)NCC2CCCN(CC(C)(C)C)C2)cc1 (stereo unspecified) | 11 | -4 | 11 | -22 | -1
Cc1cc2ncn(-c3ncnc4sc5c(c34)CCCC5)c2cc1C | -8 | -1 | 7 | 9 | 0
CSc1nc2cc3c(cc2n1C(=O)c1ccc(C)cc1)OCCO3 | 26 | 67* | 15 | -38 | 88*
O=C(c1ccccc1)n1nc(-c2ccccc2)nc1NCc1ccco1 | 15 | -1 | 10 | -12 | 73*
O=C(CNC(=S)N(Cc1ccccc1F)C1CCCCC1)NCC1CCCO1 (stereo unspecified) | -4 | -1 | 2 | -5 | x
Cc1cc(F)ccc1S(=O)(=O)Nc1ncnc2sc3c(c12)CCC3 | 11 | 41* | 23 | -44 | 2
Cc1cc(=O)oc(C)c1C(=O)NC1CCCCCCC1 | 2 | 8 | 12 | 6 | x
CC12CCC(C/C1=N/O)C2(C)CBr (stereo unspecified) | 1 | 2 | 6 | -10 | 3
COc1ccc(OCCCc2c(C)n[nH]c2C)cc1 | 55* | -6 | -11 | 19 | 25
Cc1oc(-c2ccccc2)nc1Cn1cccc1C1=NC(c2ccccc2)CO1 (stereo unspecified) | 101* | 0 | 3 | 22 | 14
Cc1cc(C)c(C#N)c(SCc2ccc([N+](=O)[O-])cc2)n1 | 23 | 10 | 41* | 29 | 10
CSc1ccccc1C(=O)C1CCCN(C(=O)c2csnn2)C1 (stereo unspecified) | -1 | -2 | 8 | -7 | -15
Cn1nc(C(=O)Nc2ccc(S(=O)(=O)N3CCCCC3)cc2)c2ccccc2c1=O | -8 | -2 | 4 | 51* | -9
C=CCOc1ccccc1CNCCc1ccc(S(N)(=O)=O)cc1 | -6 | -7 | 2 | -4 | -9
CC(Sc1nnnn1-c1ccccc1)C(=O)Nc1ccc(Cl)cn1 (stereo unspecified) | 51* | 17 | 2 | 17 | 16
C=C(C)CNC(=S)N/N=C1\CCCCc2ccccc21 | -6 | 4 | 5 | 13 | -6
